The values that follow come from publication PMC3517121 (Chembiochem : a European journal of chemical biology, 2011).

One series in a line: Solubility in water. The format is physicochemical. To be noted: qualitative statement.
The conditions of series [1]: cited from earlier work.
The nature of series [2]: Molar absorption coefficient. It is filed as physicochemical. A digest of the protocol: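 Test cross-linker concentration fixed by 1H NMR in DMSO-d6 with a known concentration of 1,2-dichloroethane, comparing the DCE methylene signal with the cross-linker α-methylene signal. The NMR solution was then diluted in DMSO or in 10 mM phosphate buffer pH 7.0, and UV-Vis spectra were recorded to calculate the molar absorption coefficient.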

SMILES strings stand for the structures. Where two headings read alike, the source gives them in different places.

With `CC(=O)Nc1ccc(N=Nc2ccc(-c3ccc(N=Nc4ccc(NC(C)=O)cc4)cc3)cc2)cc1` [BPDB(r), 4,4’-bis(4-acetamidophenyl)diazenylbiphenyl], the solubility in water entry in the series “Solubility in water” is reported as “not soluble in water”.
Consider `O=C(CCl)Nc1ccc(N=Nc2ccc(NC(=O)CCl)c(S(=O)(=O)O)c2)cc1S(=O)(=O)O` [BSBCA, 3,3’-bis(sulfonato)-4,4’-bis(chloroacetamide)azobenzene], for which the molar absorption coefficient in series [1] is listed as 27,000 M^-1 cm^-1.
On to `O=C(CCl)Nc1ccc(N=Nc2ccc(-c3ccc(N=Nc4ccc(NC(=O)CCl)cc4)cc3S(=O)(=O)O)c(S(=O)(=O)O)c2)cc1` [BPDBS, 4,4’-bis(4-(2-chloroacetamido)phenyl)diazenylbiphenyl-2,2’-disulfonate], for which the molar absorption coefficient is listed as 45,000 M^-1cm^-1 in series [2] (at 360 nm in sodium phosphate buffer, pH 7.0) and 52,000 M^-1cm^-1 in series [2] (at 380 nm in DMSO). Further, the solubility in water entry in “Solubility in water” is “water-soluble”.
In the case of `O=C(CCl)Nc1ccc(N=Nc2ccc(-c3ccc(N=Nc4ccc(NC(=O)CCl)cc4)cc3)cc2)cc1` [BPDB, 4,4’-bis(4-(2-chloroacetamido)phenyl)diazenylbiphenyl], in series [2] (at 400 nm in DMSO), the molar absorption coefficient is listed as 60,000 M^-1cm^-1.
